Source: publication PMC6906348 (Therapeutic Advances in Medical Oncology, 2019)

How the values were obtained:
[1] = system: patients with MET-dysregulated advanced hepatocellular carcinoma (HCC); experiment: Antitumor activity per RECIST 1.1; type: in vivo, human; details: for Best overall response: Unknown: RECIST 1.1 data do not qualify for PD, PR, or SD
Outline: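 Asia-Pacific patients with advanced HCC received oral test compound twice daily in continuous 21-day cycles: 300 mg capsules (dose-determining), or 600 mg capsules or 400 mg tablets (expansion), until progression or toxicity. Investigator read response per RECIST 1.1 on CT, or contrast MRI if CT was contraindicated. MET-high meant IHC 3+ in ⩾50% tumor cells, or 2+ in ⩾50% plus FISH GCN ⩾5.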

[2] = Plasma pharmacokinetics; type: in vivo, human
[3] = system: patients with advanced solid tumors; details: cited from earlier work
[4] = system: MET-amplified experimental HCC tumors; details: cited from earlier work
[5] = Dose-determining n = 8 (300 mg BID capsules)
[6] = Dose-expansion, All patients n = 30
[7] = Dose-expansion, MET-high n = 10
[8] = MET-high expansion group (n = 10)
[9] = MET-high expansion group, 1 patient

With `CNC(=O)c1ccc(-c2cnc3ncc(Cc4ccc5ncccc5c4)n3n2)cc1F` [capmatinib] the “Best overall response: Complete response (CR)” value (from here on “Best overall response … (CR)”) [1, 5] was 0 n (%), the “Best overall response: Partial response (PR)” value (“Best overall response … (PR)” for short) [1, 5] was 0 n (%) and the “Best overall response: Progressive disease” value [1, 5] was 3 (38) n (%). For the same compound, the “Best overall response: Unconfirmed CR” value [1, 5] was 0 n (%), the “Best overall response: Unconfirmed PR” value [1, 5] was 0 n (%) and the “Disease control rate (CR + PR + SD) (95% CI)” value [1, 5] was 2 (25) (3.2−65.1) n (%). The “Overall response rate (CI 95%)” value [1, 5] was 0 (0−36.9) n (%), the “Best overall response: Unknown” value [1, 5] was 3 (38) n (%) and the “Best overall response … (CR)” value [1, 6] was 1 (3) n (%). The “Best overall response … (PR)” value [1, 6] was 2 (7) n (%), the “Best overall response: Progressive disease” value [1, 6] was 16 (53) n (%) and the “Best overall response: Unconfirmed CR” value [1, 6] was 0 n (%). For the same compound, the “Best overall response: Unconfirmed PR” value [1, 6] was 1 (3) n (%), the “Disease control rate (CR + PR + SD) (95% CI)” value [1, 6] was 10 (33) (17.3−52.8) n (%) and the “Overall response rate (CI 95%)” value [1, 6] was 3 (10) (2.1−26.5) n (%). The “Best overall response: Unknown” value [1, 6] was 4 (13) n (%), the “Best overall response … (CR)” value [1, 7] was 1 (10) n (%) and the “Best overall response … (PR)” value [1, 7] was 2 (20) n (%). The “Best overall response: Progressive disease” value [1, 7] was 4 (40) n (%), the “Best overall response: Unconfirmed CR” value [1, 7] was 0 n (%) and the “Best overall response: Unconfirmed PR” value [1, 7] was 1 (10) n (%). The “Disease control rate (CR + PR + SD) (95% CI)” value [1, 7] was 5 (50) (18.7−81.3) n (%), the “Overall response rate (CI 95%)” value [1, 7] was 3 (30) (6.7−65.2) n (%) and the “Best overall response: Unknown” value [1, 7] was 1 (10) n (%). The “Best overall response … (CR)” value ([1]; Dose-expansion, MET-low n = 20) was 0 n (%), the “Best overall response … (PR)” value ([1]; Dose-expansion, MET-low n = 20) was 0 n (%) and the “Best overall response: Progressive disease” value ([1]; Dose-expansion, MET-low n = 20) was 12 (60) n (%). The “Best overall response: Unconfirmed CR” value ([1]; Dose-expansion, MET-low n = 20) was 0 n (%), the “Best overall response: Unconfirmed PR” value ([1]; Dose-expansion, MET-low n = 20) was 0 n (%) and the “Disease control rate (CR + PR + SD) (95% CI)” value ([1]; Dose-expansion, MET-low n = 20) was 5 (25) (8.7−49.1) n (%). The “Overall response rate (CI 95%)” value ([1]; Dose-expansion, MET-low n = 20) was 0 (0−16.8) n (%), the “Best overall response: Unknown” value ([1]; Dose-expansion, MET-low n = 20) was 3 (15) n (%) and the “number of complete responses” value [1, 8] was 1. For the same compound, the “number of partial responses” value [1, 8] was 2, the “duration of durable complete response” value [1, 9] was > 600 days and the “duration of durable partial response” value [1, 9] was > 600 days. The overall response rate ([1]; all expansion patients (n = 30), regardless of MET status) was 10%, the “time on treatment of two responding patients” value ([1]; at data cut-off, still on treatment) was “over 600 days” and the “patients with MET-high status achieving tumor shrinkage” value ([1]; expansion stage) was 6/10. The overall response rate ([1]; expansion stage, MET-high (n = 10)) was 30%, the “Tmax, Median” value ([2]; 300 mg BID capsule, Cycle 1 Day 1, n = 8, plasma) was 2.0 h and the AUC(0-t) ([2]; human, plasma, oral, 300 mg, geomean AUC0−12 h, 300 mg BID capsules, cycle 1 day 1) was 7740 ng·h/mL. For the same compound, the Cmax ([2]; human, plasma, oral, 300 mg, geomean Cmax, 300 mg BID capsules, cycle 1 day 1) was 2140 ng/mL, the steady-state accumulation ([2]; patients with HCC) was “minimal” and the safety profile [3] was “tolerable safety profile”. The “sensitivity of tumors to capmatinib” value [4] was “highly sensitive”.
